From ChEMBL document CHEMBL1127811, “Inhibitors of cholesterol biosynthesis. 2. Hypocholesterolemic and antioxidant activities of benzopyran and tetrahydronaphthalene analogues of the tocotrienols” (J Med Chem, 1994) come the findings set out here.

In one data set the test system is HepG2. The experiment in a line: In vitro inhibition of cholesterol biosynthesis in Hep G2 cells. Format: functional, Homo sapiens. Also noted: concentration or dose not given beside the values. The method, boiled down: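 HepG2 human hepatoma cells incubated 4 h with compound at 10 μM, DMSO vehicle controls. Mean % inhibition vs controls, SD ≤ ±10%, n ≥ 8.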

Data set [1] can be described thus: Compound oxidation potential using cyclic voltametry. Format: ADME.

Structures are written as SMILES.

`CC(C)=CCC/C(C)=C/CC/C(C)=C/CCC1(C)CCc2cc(C)c(C)cc2O1` (centres undefined): the Inhibition in the data set on HepG2 turned out to be 33%.
Molecule `CCCCC/C=C/C/C=C/CCCCCCCC1(C)CCc2cc(O)c(C)c(C)c2O1` (centres undefined) came in with an Inhibition with HepG2 of 17%.
Consider `CC(C)=CCC/C(C)=C/CC/C(C)=C/CCC1(C)C=Cc2cc(O)c(C)c(C)c2O1` (centres undefined), for which the Inhibition with HepG2 stood at 69%. In addition, the Potential in data set [1] was found to be 0.92.
`CCCCCCCCCCCCCC1(C)CCc2cc(O)c(C)c(C)c2O1` (centres undefined) yielded an Inhibition in the data set on HepG2 of 16%.
In turn, `CC(C)=CCC/C(C)=C/CC/C(C)=C/CCC1Oc2c(cc(O)c(C)c2C)C(=O)/C1=N\O` (centres undefined) returned an Inhibition in the data set on HepG2 of 84%.
In the data set with HepG2, `CCCCC/C=C\C/C=C\CCCCCCCC1(C)CCc2cc(O)c(C)c(C)c2O1` (centres undefined) came in with an Inhibition of 18%.
In turn, `CC(C)=CCC/C(C)=C/CC/C(C)=C/CCC1(C)CCc2cc(F)ccc2O1` (centres undefined) showed an Inhibition with HepG2 of 35%.
`CC(C)=CCC/C(C)=C/CC/C(C)=C/CCC1(C)CCc2c(O)cccc2O1` (centres undefined) displayed an Inhibition with HepG2 of 62%. Besides, in data set [1], the Potential was determined as 1.27.
The molecule `CC(C)=CCC/C(C)=C/CC/C=C/CCC1(C)CCc2cc(O)c(C)c(C)c2O1` (centres undefined) displayed an Inhibition in the data set on HepG2 of 68%.
Turning to `CC(C)=CCC/C(C)=C/CC/C(C)=C/CCc1oc2c(C)c(C)c(O)cc2c(=O)c1O`, the Inhibition in the data set on HepG2 was determined as 61%. The molecule also gave a Potential in data set [1] of 1.2.
`COc1cc2c(c(C)c1C)OC(C)(CC/C=C(\C)CC/C=C(\C)CCC=C(C)C)CC2` (centres undefined): the Inhibition with HepG2 was found to be 0%.
As to `CC(C)=CCC/C(C)=C/CC/C(C)=C/CCC1(C)CCc2cccc(O)c2O1` (centres undefined), the Inhibition in the data set with HepG2 turned out to be 46%. In data set [1], this molecule returned a Potential of 1.24.
In turn, `CC(C)=CCC/C(C)=C/CC/C(C)=C/CC/C(C)=C/CCC1(C)CCc2cc(O)c(C)c(C)c2O1` (centres undefined) gave an Inhibition in the data set with HepG2 of 0%.
As to `CC(C)=CCC/C(C)=C/CC/C(C)=C/CCc1cc(=O)c2cc(O)c(C)c(C)c2o1`, the Inhibition with HepG2 came to 71%.
For `CCCCCCCC/C=C/CCCCCCCC1(C)CCc2cc(O)c(C)c(C)c2O1` (centres undefined), in the data set with HepG2, the Inhibition is 10%.
Take `CC(C)=CCC/C(C)=C/CC/C(C)=C/CCC1(C)CC(O)c2cc(O)c(C)c(C)c2O1` (centres undefined): in the data set on HepG2, the Inhibition was 56%. The Potential in data set [1] is listed as 0.96.
In the data set with HepG2, `CCCCC/C=C\C/C=C\C/C=C\CCCCC1(C)CCc2cc(O)c(C)c(C)c2O1` (centres undefined) returned an Inhibition of 22%.
`CC(C)=CCC/C(C)=C/CC/C(C)=C/CCC1(C)CCc2ccc(O)c(O)c2O1` (centres undefined): the Inhibition in the data set on HepG2 was determined as 27%. Also, the Potential in data set [1] is 1.26.
